For 3 compounds, IC50 results are on record in article PMC8281356 (Chemical biology & drug design, 2021).

One assay addresses T1, human recombinant COX-2 (Homo sapiens, UniProt P35354).
T1 sequence (P35354 18-604): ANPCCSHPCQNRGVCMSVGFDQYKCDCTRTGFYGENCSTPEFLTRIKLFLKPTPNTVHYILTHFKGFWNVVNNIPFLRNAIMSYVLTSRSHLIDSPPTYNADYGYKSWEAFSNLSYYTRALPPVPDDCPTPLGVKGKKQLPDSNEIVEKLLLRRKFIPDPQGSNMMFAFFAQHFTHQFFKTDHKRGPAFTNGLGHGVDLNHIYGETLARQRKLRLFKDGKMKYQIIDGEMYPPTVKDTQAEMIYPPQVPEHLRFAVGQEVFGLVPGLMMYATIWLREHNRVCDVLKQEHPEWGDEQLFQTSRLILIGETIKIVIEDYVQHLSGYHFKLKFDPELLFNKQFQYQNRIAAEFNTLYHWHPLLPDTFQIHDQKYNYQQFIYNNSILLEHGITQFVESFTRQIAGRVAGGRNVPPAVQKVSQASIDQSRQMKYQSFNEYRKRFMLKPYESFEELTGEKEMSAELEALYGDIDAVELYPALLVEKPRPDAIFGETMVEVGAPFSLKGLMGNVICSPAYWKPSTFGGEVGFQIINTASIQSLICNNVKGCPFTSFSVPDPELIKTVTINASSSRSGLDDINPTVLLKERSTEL
Nature of the assay: COX fluorescent inhibitor screening kit. It counts as biochemical. Put shortly: (§1)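 Ovine COX-1 or human recombinant COX-2 with heme and ADHP in 100 mM Tris-HCl, pH 8.0. Test compound from 10 mM DMSO stock, final 2.5–100 μM. Arachidonic acid starts the reaction, 2 min at room temperature. Resorufin read at ex 535/em 590 nm. Percent inhibition vs no-inhibitor control; IC50 from concentration–inhibition curve, triplicate determinations.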

In a further assay the target is T2, ovine COX-1 (Ovis aries, UniProt P05979).
T2 sequence (P05979 25-600): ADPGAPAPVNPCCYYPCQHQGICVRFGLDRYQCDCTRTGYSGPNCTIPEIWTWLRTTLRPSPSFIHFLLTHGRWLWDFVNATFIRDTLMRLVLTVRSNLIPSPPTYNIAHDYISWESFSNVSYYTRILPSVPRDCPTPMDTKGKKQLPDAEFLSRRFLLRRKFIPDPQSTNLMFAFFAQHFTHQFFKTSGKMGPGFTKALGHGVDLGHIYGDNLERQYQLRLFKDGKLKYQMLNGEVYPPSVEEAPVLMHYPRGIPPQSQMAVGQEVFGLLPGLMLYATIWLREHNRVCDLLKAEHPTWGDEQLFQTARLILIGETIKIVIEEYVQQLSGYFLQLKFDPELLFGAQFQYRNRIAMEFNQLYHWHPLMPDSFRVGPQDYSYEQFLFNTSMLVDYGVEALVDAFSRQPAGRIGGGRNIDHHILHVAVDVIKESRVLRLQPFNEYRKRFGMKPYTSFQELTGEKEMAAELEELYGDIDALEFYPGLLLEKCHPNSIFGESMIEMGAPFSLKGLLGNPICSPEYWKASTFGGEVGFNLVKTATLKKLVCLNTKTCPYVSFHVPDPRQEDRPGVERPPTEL
Nature of the assay: COX fluorescent inhibitor screening kit. Type of assay: biochemical. Put shortly: as §1

Broadly, the IC50 is the concentration at which inhibition is half-maximal.

As for `CC(=O)OC[C@H]1O[C@@H](OC(C)=O)[C@H](NC(=O)Cc2ccccc2Nc2c(Cl)cccc2Cl)[C@@H](OC(C)=O)[C@@H]1OC(C)=O` [compound 3], the IC50 on human recombinant COX-2 was less than 2.5 µM; against ovine COX-1, 25.5 µM.
Turning to `COc1ccc2c(c1)c(CC(=O)N[C@H]1[C@H](OC(C)=O)O[C@H](COC(C)=O)[C@@H](OC(C)=O)[C@@H]1OC(C)=O)c(C)n2C(=O)c1ccc(Cl)cc1` [compound 4], the IC50 at human recombinant COX-2 was 33.6 µM; on ovine COX-1 it was 24.9 µM.
Consider `CC(=O)OC[C@H]1O[C@@H](OC(C)=O)[C@H](NC(=O)c2ccccc2Nc2cccc(C)c2C)[C@@H](OC(C)=O)[C@@H]1OC(C)=O` [compound 5, 1,3,4,6-Tetra-O-acetyl-2-deoxy-2-(2-((2,3-dimethylphenyl)amino)benzamido)-β-D-glucopyranose], for which the IC50 on human recombinant COX-2 was more than 100 µM; against ovine COX-1 it was less than 2.5 µM.
